Compounds with a hit are over-represented: about 2.4% of the library has one in this group of screens.
CSN inh: blocks human CSN-mediated cullin deneddylation; Q92905; Purified CSN, SCF-Nedd8-OG deneddylation, fluorescence polarization; inhibition, % at 12.5 µM; hit rate 0.38% among 360,000; AID 651999;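 active = pattern-corrected inhibition above about 35%, with an unprinted fluorescence ratio check between 0.5 and 1.5, limit read from the data, passing the limit was not always enough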;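 also: 0% = enzyme with substrate and 100% = substrate without enzyme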
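Assay system: Purified human Csn5 enzyme expressed in HEK293T cells | Amount: Enzyme 0.24 nM | Measured by: Fluorescence polarization readout | Medium: Tris/NaCl/DTT buffer, pH 7.5 | Compound dosing: One concentration, 12.5 µM, 0.25% DMSO | Times: 90 min incubation of compound, enzyme and substrate at room temperature | Control set: no-enzyme wells high, enzyme-with-substrate wells low | Read-out: % inhibition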
Tb MetRS inh: Trypanosoma brucei MetRS inhibition | purified T. brucei MetRS, ATP depletion, Kinase-Glo luminescence | inhibition, % at 11.9 µM | hit rate 0.4% among 360,000 | AID 624268;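 active = inhibition above a per-plate cutoff of the control wells' mean inhibition plus 3 SD, cut at about 5.5% in these data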;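 also: 0% = DMSO wells median and 100% = median of wells with control inhibitor compound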
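Dosing: 11.9 µM compound single dose, 0.9% DMSO; Assay system: purified T. brucei MetRS enzyme; Measured by: Kinase-Glo luciferase luminescence reporting remaining unconsumed ATP; Schedule: 15 min plus 2 h at 25 °C.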
Neddylation inh: cullin neddylation inhibition. inhibition, % at 25 µM. P61081+Q13564. hit rate 0.58% among 360,000. AID 651699. TR-FRET cullin neddylation, biochemical; in the data active = inhibition above about 36%
Rpn11 inh: blocks the human proteasome subunit Rpn11; O00487; human 26S proteasome, Ub4-pepOG fluorescence polarization; 20S core pre-blocked with epoxomicin; inhibition, % at 20 µM; hit rate 0.59% among 360,000; AID 588493;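 active = inhibition at 20 µM, scaled to each plate's controls, above about 33%, limit read from the data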
PREPL inhibitor: inhibitors of human prolyl oligopeptidase-like enzyme PREPL; Q4J6C6; recombinant PREPL, fluorescence polarization activity-based probe; inhibition, % at 5.96 µM; hit rate 0.68% among 320,000; AID 2751; in the data active = inhibition above about 43%;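 also: 0% = enzyme with DMSO and 100% = wells lacking enzyme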
HNF4A DNA FP: change in binding of human HNF4 alpha to DNA. P41235. HNF4a-FITC DNA binding, fluorescence polarization, 1 h. activity change, % at 10 µM. hit rate 0.3% among 360,000. AID 1224865; in the data active = activity change above about 30%, passing the limit was not always enough
Target sequence (P41235 whole entry, looked up): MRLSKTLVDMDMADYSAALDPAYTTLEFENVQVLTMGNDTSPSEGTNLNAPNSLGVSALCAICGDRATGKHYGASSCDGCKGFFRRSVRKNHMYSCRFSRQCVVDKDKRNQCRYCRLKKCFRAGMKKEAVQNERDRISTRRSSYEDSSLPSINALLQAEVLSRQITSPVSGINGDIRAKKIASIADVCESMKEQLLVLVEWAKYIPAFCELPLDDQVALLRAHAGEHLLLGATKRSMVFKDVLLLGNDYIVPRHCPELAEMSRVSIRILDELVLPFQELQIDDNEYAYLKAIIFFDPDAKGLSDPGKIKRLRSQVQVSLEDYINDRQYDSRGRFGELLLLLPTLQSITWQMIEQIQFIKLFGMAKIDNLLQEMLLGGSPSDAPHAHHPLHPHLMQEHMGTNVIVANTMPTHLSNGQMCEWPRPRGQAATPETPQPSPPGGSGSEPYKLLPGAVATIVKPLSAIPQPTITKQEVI
Neddyl inh conf: cullin neddylation inhibition, confirmation. shares compounds with Neddylation inh. TR-FRET cullin neddylation biochemical assay. calls only at 25 µM. hit rate 13% among 1,800; in the data active = inhibition above about 40%;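 also: neddylation substrate is the cullin 1 ring ligase complex with SKP2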
The depositor's hits bear a star; i = inactive; / = not tested or not shown; + = active, no number.

SMILES	CSN inh	Tb MetRS inh	Neddylation inh	Rpn11 inh	PREPL inhibitor	HNF4A DNA FP	Neddyl inh conf
C[C@@H]1CN([C@@H](C)CO)C(=O)CCCn2nncc2CO[C@@H]1CN(C)S(=O)(=O)c1cccs1	-3	0	8	-10	/	-1	/
CS(=O)(=O)Cc1cccc(C(=O)NN(c2ccccc2)c2ccccc2)c1	-2	0	-13	4	4	3	/
CC1c2ccccc2N(S(=O)(=O)c2ccccc2)C1C (stereo unspecified)	-1	0	0	5	/	2	/
CCOC(=O)C1=C(C)NC(C)=C(C(=O)OCC)C1C(=O)OCC(=O)N(C)Cc1ccccc1	-6	-1	40*	-3	11	-3	i
COc1ccc2cc(C(N)=O)c(=Nc3ccccc3)oc2c1	2	-1	27	-4	8	2	/
COc1ccc(/C=C2\SC(=S)N(NC(=O)c3ccncc3)C2=O)cc1OC	/	/	/	/	-4	/	/
Cc1c(C(=O)CN2CCCC(C)(C)C2)c2ccccc2n1C	0	-1	-6	-1	-1	-1	/
O=C(CCN1C(=O)S/C(=C/c2ccc(F)cc2)C1=O)Nc1ccc(O)c(C(=O)O)c1	-1	0	44*	3	17	-2	i
Cc1nnc(N2CCC(C(=O)NC3CCC(C)CC3)CC2)c2nn(-c3ccc(Cl)cc3)c(C)c12 (stereo unspecified)	8	0	46*	3	14	5	i
CCCOC(=O)Cn1cnc2scc(-c3ccc(OC)cc3)c2c1=O	-11	0	-11	-4	3	0	/
Cc1cc(C)c(C)c(S(=O)(=O)Nc2ccccc2C(=O)O)c1C	-17	0	47*	6	5	-4	/
O=S(=O)(Nc1nc2ccccc2nc1N1CCc2ccccc2C1)c1ccc(Br)cc1	-4	0	61*	-18	8	-5	/
COC(=O)c1ccccc1NC(=O)NCC1CCCO1 (stereo unspecified)	-1	0	44*	-4	22	6	i
Nc1ccccc1C#CC(=O)c1ccccc1	8	-1	-36	18	3	0	/
COc1ccc(-c2cc(C(=O)N3CCN(c4ccccc4O)CC3)c3ccccc3n2)cc1OC	1	0	54*	-3	-9	3	+
CN(C)c1ccc(C(=N)Cc2ccc3ccccc3n2)cc1	44*	0	17	35	/	26	/
COC1=CC(=O)CC(C)C12Oc1c(Cl)c(OC)cc(OC)c1C2=O (stereo unspecified)	1	0	37	-4	5	1	/
O=C(COC(=O)c1cc(-c2ccc(F)cc2)nc2ccccc12)NCC1CCCO1 (stereo unspecified)	2	-1	49*	-8	-11	-2	i
CC(C)(C)NC(=O)c1ccc(NC(=O)c2ccccc2-c2ccccc2C(=O)O)cc1	-1	-1	4	4	-3	0	/
Cc1ccc(F)c(S(=O)(=O)NC(=O)C2(C)CCN2C(=O)c2ccc(C(F)(F)F)nc2C)c1 (stereo unspecified)	5	0	6	-2	/	-2	/
COc1ccc(CNc2oc(-c3cccc4ccccc34)nc2P(=O)(OC)OC)cc1	9	3	/	0	-1	3	/
Cc1nc(N2CCN(C(=O)c3ccco3)CC2)c(C#N)c2c1CCCC2	-1	1	48*	-6	6	-3	i
CC(C)n1cc(/C=N/Nc2ccc(C(=O)O)cc2)c2ccccc21	1	0	43*	-8	1	-2	/
O=C(NCc1ccccc1)C(c1cc2ccccc2o1)n1c(=O)c(-c2ccco2)nc2ccccc21 (stereo unspecified)	28	-1	25	/	/	37*	/
CN1CCN(C2CN(CCc3ccccc3)S(=O)(=O)C2)CC1 (stereo unspecified)	1	0	3	-2	/	-2	/
SMILES	CSN inh	Tb MetRS inh	Neddylation inh	Rpn11 inh	PREPL inhibitor	HNF4A DNA FP	Neddyl inh conf
CCN1C(=O)C(CC(=O)Nc2ccc(OC)cc2)N(Cc2cccnc2)C1=S (stereo unspecified)	-7	0	-4	1	7	1	/
O=C(NCCc1ccc(Cl)cc1)C1=CC=CN2CCS(=O)(=O)N=C12	3	0	46*	4	9	2	+
O=C(Nc1ccc2nc(-c3cccnc3)[nH]c2c1)C1CCCCC1	2	2	40*	-7	5	-5	i
COC(=O)COc1ccc(-n2cnnn2)cc1	3	0	7	6	4	1	/
NC(=O)c1cccc(N=Cc2cc(Cl)cc(Cl)c2O)c1	1	0	38*	2	/	-2	i
Cc1ccc(CNC(=O)c2cccc3c2C(=O)c2ccc(N4CCCCC4)cc2S3(=O)=O)cc1	31	0	-51	/	19	38*	/
CCC(=O)c1ccc(OCC(=O)OCC(=O)NCCC2=CCCCC2)cc1	1	0	2	5	8	1	/
Cc1cc(C)cc(NC(=O)CSc2nc3nc(C)cc(C)n3n2)c1	-2	0	1	-2	-6	-5	/
CCN(C(=O)CN1CCCCCC1)c1c(N)n(Cc2ccccc2)c(=O)[nH]c1=O	-3	0	12	4	22	9	/
CC(Sc1cccc[n+]1[O-])C(=O)NC1CCCCC1C (stereo unspecified)	-2	0	-17	3	8	0	/
CCOc1cc2c(C#N)c(N3CCCC3)nc(N)c2c(N)n1	1	0	6	9	12	5	/
O=C(N/N=C\c1ccc(-c2ccccc2[N+](=O)[O-])o1)C1COc2cc3ccccc3cc2O1 (stereo unspecified)	3	10*	-1	-19	24	-10	/
CN1CCc2c(sc3c2C(=O)NC(c2ccc(-c4cccc(Cl)c4)o2)N3)C1 (stereo unspecified)	44*	0	28	/	24	71*	/
NC(=O)CCC(=O)N1CCCC(C(=O)c2ccc3c4c(cccc24)CC3)C1 (stereo unspecified)	-2	0	44*	-5	9	0	i
COc1ccc(Cl)cc1NC(=O)CN(C)C(C)C(=O)NC(=O)NC1CCCCC1 (stereo unspecified)	1	0	11	-7	7	0	/
CC1CCN(C(=O)Nc2ccc3nsnc3c2)CC1	-1	0	45*	1	4	1	+
COc1cc(/C=C/C(=O)Nc2ccc(N3CCCCC3)c(S(=O)(=O)Nc3ccccc3Cl)c2)cc(OC)c1OC	-4	-1	42*	2	-5	-1	i
CCOC(=O)[C@]12CCCC=C1N(CCC1=CCCCC1)C(=O)[C@H](CC(=O)N1CCN(C(=O)C3CC3)CC1)C2	-2	0	-5	/	/	2	/
CCCCNC(=O)C(NC(=O)c1cccs1)C(=O)c1ccccc1 (stereo unspecified)	-6	0	5	/	/	-4	/

Screens deposited in PubChem by several laboratories.
